Compound activity deposited in PubChem BioAssay by The Scripps Research Institute Molecular Screening Center.
Sampled rows, rich in hits. Any-hit rate of the full collection: about 1.4%.
ASAP1 GAP inh – ASAP1 ArfGAP inhibition; Q9ULH1; ASAP1-stimulated ARF1 GTP hydrolysis, GDP FP detection; inhibition, % at 16.5 µM; hit rate 0.19% among 360,000; in the data active = inhibition above about 25%;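 also: 0% = vehicle with enzyme and substrate and 100% = no enzyme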
Target sequence (Q9ULH1 325-724 limits assumed): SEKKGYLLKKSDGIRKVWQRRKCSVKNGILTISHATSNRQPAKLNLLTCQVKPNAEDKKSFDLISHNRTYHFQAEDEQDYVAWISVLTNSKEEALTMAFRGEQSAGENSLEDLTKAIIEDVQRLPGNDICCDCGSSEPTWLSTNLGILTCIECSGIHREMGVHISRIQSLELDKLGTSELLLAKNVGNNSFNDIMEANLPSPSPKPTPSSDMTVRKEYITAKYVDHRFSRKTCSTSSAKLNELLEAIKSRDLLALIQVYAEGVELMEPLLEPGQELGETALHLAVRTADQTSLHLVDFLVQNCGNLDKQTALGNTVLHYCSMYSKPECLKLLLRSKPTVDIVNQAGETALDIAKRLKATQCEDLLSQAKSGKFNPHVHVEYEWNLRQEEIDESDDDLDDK
bovine MsrA act – bovine methionine sulfoxide reductase A activation. hit rate 0.3% among 360,000. activation, % at 10.6 µM. purified bovine MsrA, absorbance read-out; in the data active = activation above about 7.5%;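 also: 0% = vehicle and 100% = reference activator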
ARFGAP1 inhibitor – inhibitors of rat ARFGAP1; Q62848; hit rate 0.26% among 360,000; inhibition, % at 16.5 µM; Arfgap1-stimulated ARF1 GTP hydrolysis, GDP FP detection;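 active = inhibition above a per-plate limit, mean inhibition of low control wells plus 3 SD, cut at about 25% in these data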;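 also: 0% = DMSO wells with enzyme and 100% = wells lacking Arfgap1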
Target sequence (Q62848 1-136 limits assumed): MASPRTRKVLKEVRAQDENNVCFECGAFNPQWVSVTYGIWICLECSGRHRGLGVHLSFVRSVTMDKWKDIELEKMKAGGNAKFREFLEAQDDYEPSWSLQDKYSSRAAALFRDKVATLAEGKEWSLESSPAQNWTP
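Assay system: Rat Arfgap1 GAP domain (His6, aa 1-136), purified enzyme | Buffer or medium: HEPES 25 mM pH 7.5, NaCl 150 mM, MgCl2, DTT | Schedule: GTP hydrolysis reaction 2 h at 25 °C | Signal: FP of antibody-bound GDP Alexa 633 tracer, ex 620/em 688 nm | Measure: Percent inhibition of Arfgap1-stimulated GTP hydrolysis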
MsrA inh – inhibitors of bovine MsrA. purified bovine MsrA, absorbance read-out. inhibition, % at 15.5 µM. hit rate 0.75% among 360,000;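 also: 0% = vehicle wells with enzyme and 100% = reference inhibitor wells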
MsrA inh confirm – bovine MsrA inhibition, confirmed; shares compounds with MsrA inh; purified bovine MsrA, absorbance read-out; inhibition, % at 15.5 µM; hit rate 41% among 2,300; AID 651822;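 also: coupled to thioredoxin reductase with NADPH and selenocystamine and DMSO as substrate; 0% = vehicle only and 100% = full effect of reference inhibitor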
The depositor's hits bear a star. Rule as the data show it, unless noted: active = inhibition above about 4.5%; inactive = the rest.

Screening COc1cc(/C=N/NC(=O)c2cc[n+]([O-])cc2)ccc1O returned ASAP1 GAP inh 12, bovine MsrA act -1, ARFGAP1 inhibitor -7, MsrA inh 7.5* and MsrA inh confirm 5.2*.
`CC(=O)Nc1ccc(/C=N/Nc2nc3ccccc3[nH]2)cc1` gave ASAP1 GAP inh 11, bovine MsrA act -6, ARFGAP1 inhibitor 6, MsrA inh 8.2* and MsrA inh confirm 5.9*.
Screening CC1=C(c2ccc(F)cc2)[N+](=O)C(C)(C)N1[O-] returned ASAP1 GAP inh -10, bovine MsrA act -11, ARFGAP1 inhibitor 4, MsrA inh 4.8* and MsrA inh confirm 0.
CCS(=O)(=O)Nc1ccc(C2=NN(C(=O)c3ccco3)C(c3ccco3)C2)cc1 (configuration not stated) was read as ASAP1 GAP inh 24, bovine MsrA act 0, ARFGAP1 inhibitor 1, MsrA inh 5.1* and MsrA inh confirm 3.
For Cc1nc2ccccn2c1C(=O)N/N=C/c1ccc2c(c1)OCO2 the results were ASAP1 GAP inh 6, bovine MsrA act -6, ARFGAP1 inhibitor -9 and MsrA inh 3.
CN(C)CCCN1C(=O)c2cccc3c([N+](=O)[O-])ccc(c23)C1=O was read as ASAP1 GAP inh 7, bovine MsrA act -7, ARFGAP1 inhibitor 2, MsrA inh 18* and MsrA inh confirm 10*.
O=C(CSc1n[nH]c(-c2ccc(Br)cc2)n1)N1CCOCC1 was read as ASAP1 GAP inh -9, bovine MsrA act -14, ARFGAP1 inhibitor 2 and MsrA inh 0.
`O=C1c2cccc3c([N+](=O)[O-])ccc(c23)C(=O)N1CCc1ccccn1` gave ASAP1 GAP inh 1, bovine MsrA act -6, ARFGAP1 inhibitor -2 and MsrA inh -1.
Screening O=C1C(=O)N(CCCN2CCOCC2)C(c2ccc([N+](=O)[O-])cc2)/C1=C(/O)c1ccc2c(c1)OCO2 (configuration not stated) returned ASAP1 GAP inh -14, bovine MsrA act -4, ARFGAP1 inhibitor -3, MsrA inh 5.7* and MsrA inh confirm 3.
For CNC(=O)N(O)C1N(C)C(=O)N(CC(=O)OC)C1(C)C (configuration not stated) the results were ASAP1 GAP inh 0, bovine MsrA act -14, ARFGAP1 inhibitor 4 and MsrA inh -1.
Cc1ccc(C=NNc2nc3c([nH]2)c(=O)n(C)c(=O)n3C)cc1 was read as ASAP1 GAP inh -4, bovine MsrA act -5, ARFGAP1 inhibitor 3 and MsrA inh 2.
Screening O=C(N/N=C/C=C/c1ccc2c(c1)OCO2)C(O)c1ccccc1 (configuration not stated) returned ASAP1 GAP inh 16, bovine MsrA act -7, ARFGAP1 inhibitor -26, MsrA inh 6.7* and MsrA inh confirm 4.8*.
Screening CCOc1ccc2oc(C(=O)NCc3ccccc3CN3CCCC3)c(C)c2c1 returned ASAP1 GAP inh -10, bovine MsrA act -2, ARFGAP1 inhibitor 5 and MsrA inh 1.
Screening C(=N\N1CCOCC1)/c1cn(-c2ccccc2)nc1-c1ccccc1 returned ASAP1 GAP inh -12, bovine MsrA act -4, ARFGAP1 inhibitor 12, MsrA inh 7.0* and MsrA inh confirm 0.
`CCCCCNc1nc(NCCCO)c(C#N)c2c1CN(C)CC2` gave ASAP1 GAP inh 6, bovine MsrA act -3, ARFGAP1 inhibitor 1, MsrA inh 5.0* and MsrA inh confirm 1.
For COc1cc(/C=N/n2nnnc2N)ccc1OC(C)=O the results were ASAP1 GAP inh 3, bovine MsrA act -2, ARFGAP1 inhibitor 1 and MsrA inh 2.
For COc1ccccc1C(=O)NC(=S)Nc1ccc(NC(=O)c2ccco2)cc1 the results were ASAP1 GAP inh -2, bovine MsrA act -2, ARFGAP1 inhibitor 1, MsrA inh 99* and MsrA inh confirm 1.
Screening CC1C(=O)N2CCCc3cc(S(=O)(=O)N4CCC(C(N)=O)CC4)cc1c32 (configuration not stated) returned ASAP1 GAP inh 4, bovine MsrA act -4, ARFGAP1 inhibitor 9 and MsrA inh 0.
`Cc1ccc(C)c(C(=O)CN2C(=O)c3ccccc3C2=O)c1` gave ASAP1 GAP inh -9, bovine MsrA act -2, ARFGAP1 inhibitor 5 and MsrA inh 0.
`Cc1ccc(NC2=CC(=O)C(=O)c3ccccc32)c(C)c1` gave ASAP1 GAP inh 6, bovine MsrA act -2, ARFGAP1 inhibitor 9 and MsrA inh 0.
CCN(CC)c1ccc(/C=N/Nc2nc3ccccc3[nH]2)cc1 was read as ASAP1 GAP inh 22, bovine MsrA act -4, ARFGAP1 inhibitor 2 and MsrA inh 2.
Screening Cc1ccc(CNC(=O)c2ccc(N3CCC4(CC3)CC(c3ccccc3)=NO4)c(NC(=O)c3ccc(Cl)c([N+](=O)[O-])c3)c2)cc1 returned ASAP1 GAP inh -4, bovine MsrA act 1, ARFGAP1 inhibitor -6 and MsrA inh 1.
Screening Cc1cc2c(nc1C)CCCN2S(=O)(=O)c1ccc(C(F)(F)F)cc1 returned ASAP1 GAP inh -7, ARFGAP1 inhibitor 10 and MsrA inh 0.
`CC1(C)CC(=O)C2=C(C1)Nc1ccccc1NC2c1ccc2c(c1)OCO2` (configuration not stated) gave ASAP1 GAP inh -15, bovine MsrA act -2, ARFGAP1 inhibitor -1, MsrA inh 6.6* and MsrA inh confirm 4.
Screening O=C(N/N=C/c1ccc(O)cc1)c1cncc(Br)c1 returned ASAP1 GAP inh 1, bovine MsrA act -7, ARFGAP1 inhibitor -1 and MsrA inh 2.
Screening CCOc1ccc(C(=O)NCc2ccc3c(c2)OCO3)cc1OCC returned ASAP1 GAP inh 11, bovine MsrA act -5, ARFGAP1 inhibitor -4 and MsrA inh 0.
Screening O=C(NCc1ccc(Cl)cc1)c1cc(-c2ccco2)on1 returned ASAP1 GAP inh 4, bovine MsrA act -3, ARFGAP1 inhibitor 5 and MsrA inh 2.
CCC(=O)Nc1c(C#N)c2nc3ccccc3nc2n1-c1ccc(C)cc1 was read as ASAP1 GAP inh -10, bovine MsrA act -6, ARFGAP1 inhibitor -2 and MsrA inh 2.
COCCNC(=S)N/N=C/c1ccc(N2CCOCC2)cc1 was read as ASAP1 GAP inh 7, bovine MsrA act -6, ARFGAP1 inhibitor -3, MsrA inh 8.1* and MsrA inh confirm 5.9*.
COC(=O)COc1ccc(/C=C2/NC(=O)N(CC(=O)OC)C2=O)cc1 was read as ASAP1 GAP inh -7, bovine MsrA act -4, ARFGAP1 inhibitor -4, MsrA inh 5.5* and MsrA inh confirm 5.4*.
For O=C(NCCN1CCCCC1)c1ccc(=O)oc1 the results were ASAP1 GAP inh 5, bovine MsrA act -4, ARFGAP1 inhibitor 7, MsrA inh 5.1* and MsrA inh confirm 3.
`COc1ccc(S(=O)(=O)Nc2ccc3c(c2)C(=O)N([C@H](C)CO)C[C@H](C)[C@@H](CN(C)C(=O)Nc2ccc(C(F)(F)F)cc2)OCCCC[C@H](C)O3)cc1` gave ASAP1 GAP inh 13, bovine MsrA act -1, ARFGAP1 inhibitor 6 and MsrA inh 1.
Screening CC(/C=C/c1ccc2c(c1)OCO2)=N\NC(=O)C(O)c1ccccc1 (configuration not stated) returned ASAP1 GAP inh -4, bovine MsrA act -5, ARFGAP1 inhibitor -10, MsrA inh 4.9* and MsrA inh confirm 5.0*.
`CSc1nc2[nH]c3c(c2c2nncn12)CC(C)(C)OC3` gave ASAP1 GAP inh -4, bovine MsrA act -12, ARFGAP1 inhibitor 5 and MsrA inh 1.
